Reference: BindingDB's records for doi:10.1021/jm970159v (National Taiwan University, 1998)
pKi: −log10 of the molar value.

Columns and labels:
[1] = molecular target: Histamine H1 receptor (Cavia porcellus, UniProt P31389); experiment: Compound is evaluated for binding affinity towards Histamine H1 receptor using [3H]pyrilamine in guinea pig lung at 10 uM
In short: (§1)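 Single-concentration screen at 10 µM in contract radioligand binding assays. Records whether inhibition of specific radioligand binding stayed below 50%.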

[2] = molecular target: D(3) dopamine receptor (Homo sapiens, UniProt P35462); experiment: Compound is evaluated for binding affinity towards recombinant human Dopamine receptor D3 using [3H]spiperone in CHO cells at 10 uM; in short: as §1
D(3) dopamine receptor, sequence (P35462 as listed by the source): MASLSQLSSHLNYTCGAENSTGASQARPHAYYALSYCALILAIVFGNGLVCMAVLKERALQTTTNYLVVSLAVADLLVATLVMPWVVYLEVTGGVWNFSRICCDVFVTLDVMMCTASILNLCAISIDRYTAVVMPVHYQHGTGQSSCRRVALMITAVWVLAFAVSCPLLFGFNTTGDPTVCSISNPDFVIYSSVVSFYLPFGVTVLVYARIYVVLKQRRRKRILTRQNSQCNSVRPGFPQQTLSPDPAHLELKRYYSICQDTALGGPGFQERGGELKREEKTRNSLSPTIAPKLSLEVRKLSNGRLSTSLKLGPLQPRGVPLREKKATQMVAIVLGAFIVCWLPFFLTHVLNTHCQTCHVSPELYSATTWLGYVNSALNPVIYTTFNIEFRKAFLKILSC

[3] = molecular target: Sigma non-opioid intracellular receptor 1 (Cavia porcellus) (UniProt Q60492); experiment: Compound is evaluated for binding affinity towards Sigma receptor using [3H]pentazocine in guinea pig brain
Sigma non-opioid intracellular receptor 1 (Cavia porcellus), sequence (Q60492 whole entry, looked up): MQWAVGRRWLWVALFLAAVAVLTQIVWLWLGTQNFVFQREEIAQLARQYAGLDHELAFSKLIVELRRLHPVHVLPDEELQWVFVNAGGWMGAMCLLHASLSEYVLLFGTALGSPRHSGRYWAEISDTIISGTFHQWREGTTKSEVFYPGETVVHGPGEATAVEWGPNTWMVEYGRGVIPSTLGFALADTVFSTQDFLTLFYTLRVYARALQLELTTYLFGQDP

Histamine H1 receptor, sequence (P31389 whole entry): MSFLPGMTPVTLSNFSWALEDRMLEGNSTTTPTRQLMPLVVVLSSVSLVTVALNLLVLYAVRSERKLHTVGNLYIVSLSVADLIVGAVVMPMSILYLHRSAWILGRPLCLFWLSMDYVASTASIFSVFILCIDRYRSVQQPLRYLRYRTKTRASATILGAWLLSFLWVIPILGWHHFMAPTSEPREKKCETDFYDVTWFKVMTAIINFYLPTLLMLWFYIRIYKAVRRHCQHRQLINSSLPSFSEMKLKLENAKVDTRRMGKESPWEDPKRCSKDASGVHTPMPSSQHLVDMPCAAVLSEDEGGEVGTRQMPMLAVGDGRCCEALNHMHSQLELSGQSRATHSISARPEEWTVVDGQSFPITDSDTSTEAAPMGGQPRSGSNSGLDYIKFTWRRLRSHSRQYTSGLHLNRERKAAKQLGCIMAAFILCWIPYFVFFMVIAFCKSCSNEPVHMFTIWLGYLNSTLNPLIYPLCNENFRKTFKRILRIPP

Row | Structure (SMILES) | pKi [1] | pKi [2] | pKi [3]
1 | COc1ccccc1N1CCN(C[C@H]2CN=C3c4ccccc4N=C(SC)N32)CC1 | < 5.00 | < 5.00 | 
2 | COc1ccccc1N1CCN(CC2CN3C(=O)Nc4ccccc4C3=N2)CC1 (stereo not drawn) [2-[4-(2-Methoxy-phenyl)-piperazin-1-ylmethyl]-2,6-dihydro-3H-imidazo[1,2-c]quinazolin-5-one] |  |  | 5.40
3 | COc1ccccc1N1CCN(Cc2cn3c(=O)[nH]c4ccccc4c3n2)CC1 [2-[4-(2-Methoxy-phenyl)-piperazin-1-ylmethyl]-6H-imidazo[1,2-c]quinazolin-5-one] |  |  | 6.13
4 | Oc1nc2ccccc2c2ncc(CN3CCN(c4ccccc4Cl)CC3)n12 [3-[4-(2-Chloro-phenyl)-piperazin-1-ylmethyl]-6H-imidazo[1,2-c]quinazolin-5-one] |  |  | 5.82
5 | COc1ccccc1N1CCN(CC2CN=C3c4ccccc4NC(=O)N32)CC1 (stereo not drawn) [3-[4-(2-Methoxy-phenyl)-piperazin-1-ylmethyl]-2,6-dihydro-3H-imidazo[1,2-c]quinazolin-5-one] |  |  | < 5.20
6 | COc1ccccc1N1CCN(Cc2cnc3c4ccccc4nc(O)n23)CC1 [3-[4-(2-Methoxy-phenyl)-piperazin-1-ylmethyl]-6H-imidazo[1,2-c]quinazolin-5-one] |  |  | 5.19
7 | COc1ccccc1N1CCN(CCn2c(=O)[nH]c3ccccc3c2=O)CC1 [3-{2-[4-(2-Methoxy-phenyl)-piperazin-1-yl]-ethyl}-1H-quinazoline-2,4-dione] |  |  | < 5.00
